These results are taken from ChEMBL document CHEMBL1122155, “Synthesis and biological evaluation of novel pyrimidine nucleoside analogues of 1,4-oxathiane, 1,4-dithiane, and 1,4-dioxane” (1982).

The subject of one assay is MDAY-D2. Briefly: In vitro antitumor activity (tumor cell growth inhibition) against MDAY-D2 cells. It is filed as functional, Mus musculus. In short, it runs like this: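 MDAY-D2 cells in Alpha MEM with 10% fetal calf serum, penicillin and streptomycin. Seeded at 10^3–10^4 cells/mL. Next day, compound dissolved in Me2SO and diluted in medium was added (final 0.5% Me2SO), with duplicate wells per concentration. Coulter counts after 5–6 days, before controls reached maximal density. ID50 was read from log-log plots of concentration vs cell number, with controls as 100%.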

For assay [1], the system named is L1210. Briefly: In vitro antitumor activity against mouse […] leukemia L1210 cells. The class given is functional. In short, it runs like this:
(§1)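 L1210 and K-562 cells grown in RPMI 1640 with 10% fetal calf serum plus penicillin/streptomycin. Suspensions of 10^3–10^4 cells/mL were plated, and compound (Me2SO stock diluted in medium) was added the following day. Final Me2SO was 0.5%, with two wells per concentration. Cells were counted by Coulter counter at 5–6 days. ID50 was taken from log-log concentration vs cell number plots, with untreated controls as 100%.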

Assay [2] deals with K562. Briefly: In vitro antitumor activity against human erythroleukemia K-562 cells. It is filed as functional. In short, it runs like this: as §1
The subject of assay [3] is K562. Briefly: In vitro antitumor activity (tumor cell growth inhibition) against human erythroleukemia K-562 cells. It is filed as functional. In short, it runs like this:
as §1

The subject of assay [4] is K562. The experiment in a line: In vitro antitumor activity (tumor cell growth inhibition) against human erythroleukemia K-562. The class given is functional. The method, boiled down: as §1
The subject of assay [5] is L1210. Briefly: In vitro antitumor activity (tumor cell growth inhibition) against mouse […] leukemia L1210. The class given is functional. The method, boiled down: as §1
Assay [6] has as its system L1210. The experiment in a line: In vitro antitumor activity against mouse […] leukemia L1210. The class given is functional. In short, it runs like this: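 L1210 cells in RPMI 1640 with 10% fetal calf serum and penicillin/streptomycin were seeded at 10^3-10^4 cells/mL. Compounds were dissolved in Me2SO, diluted in medium, and added the next day (final 0.5% Me2SO, matching controls), in duplicate wells. After 5-6 days, before controls peaked, cells were Coulter-counted. ID50 was read from log-log concentration vs cell-number plots, with controls as 100%.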

Structures are written as SMILES. Where “and” joins values, the source holds several entries; their conditions need not be identical. Identical values can stand only once.

For `O=c1[nH]c(=O)n(C2COCCS2)cc1F` (stereo not drawn), the ID50 was 4600 µM in the assay on MDAY-D2; over 1060 µM in the assay on L1210 [1]; >1.06 mM l-1 and >1.05 mM l-1 with K562 [2].

`O=c1ccn(C2CSCCS2)c(=O)[nH]1` (stereo not drawn): the ID50 with L1210 [1] was 240 µM; in the assay with K562 [2], over 1050 µM.

Consider `O=c1[nH]c(=O)n(C2COCCO2)cc1F` (stereo not drawn), for which the ID50 is over 1000 µM in the assay with MDAY-D2; over 970 µM with L1210 [1]; >1.09 mM l-1 and >0.97 mM l-1 with K562 [2].

`O=c1[nH]c(=O)n(C2CSCCS2)cc1F` (stereo not drawn): the ID50 in the assay on MDAY-D2 is 500 µM; with L1210 [1], 0.65 mM l-1 and 0.23 mM l-1; in the assay on K562 [2], over 1020 µM.

Regarding `O=c1[nH]c(=O)n(C2COCC[S+]2[O-])cc1F` (stereo not drawn), the ID50 is over 990 µM with K562 [3] and over 1010 µM in the assay on K562 [2].

On to `O=c1[nH]c(=O)n(C2CSCCO2)cc1F` (stereo not drawn), for which the ID50 was 1400 µM with MDAY-D2; over 1010 µM in the assay on L1210 [1]; >1 mM l-1 and 0.46 mM l-1 in the assay with K562 [2].

Turning to `O=c1[nH]c(=O)n(C2=COCCS2)cc1F`, the ID50 came to 380 µM with K562 [4] and 20 µM in the assay on L1210 [5].

With `Cc1cn(C2CSCCS2)c(=O)[nH]c1=O` (stereo not drawn), the ID50 was 0.23 mM l-1 and 0.21 mM l-1 in the assay on L1210 [1]; 670 µM in the assay with K562 [2].

Turning to `O=c1[nH]cc(F)c(=O)[nH]1` [FLUOROURACIL], the ID50 with MDAY-D2 was 0.2 µM; with K562 [2], 0.0023 mM l-1 and 0.0046 mM l-1.

For `O=c1[nH]c(=O)n(C2CCCO2)cc1F` (stereo not drawn) [TEGAFUR], the ID50 with L1210 [6] came out at 8.4 µM.
